Source: ChEMBL document CHEMBL3351713, “The identification of perillyl alcohol glycosides with improved antiproliferative activity” (J Med Chem, 2014)
Calls of active or inactive are those of the source. The rule behind the calls is not given here.

Legend:
[1] = tested on: A549; test: Cytotoxicity against human A549 cells at 250 uM after 48 hrs by alamar blue assay; assay type: functional; conditions: A549, 48 h
Outline: (§1)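 Single 250 µM concentration. Cells seeded at 3 × 10^3/well in F-12K with 10% FBS and 2 mM L-glutamine, then adhered overnight. Exposure was 48 h at 37 °C, 5% CO2, alongside 0.5% DMSO vehicle and 1.5 mM H2O2 controls. Viability was measured by resazurin reduction (0.25 mg/mL stock, 3 h) with fluorescence read at […], em 590 nm.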

[2] = Cytotoxicity against human PC3 cells after 48 hrs by alamar blue assay; assay type: functional, cell-based; conditions: PC-3, 48 h
Outline: (§2)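 Cells seeded at 3 × 10^3/well in F-12K with 10% FBS, 2 mM L-glutamine and penicillin/streptomycin, then left to adhere overnight. Medium was replaced with nine 2- or 3-fold dilutions, with 0.5% DMSO vehicle and 1.5 mM H2O2 controls. Incubation was 48 h at 37 °C, 5% CO2. Resazurin (0.25 mg/mL stock) was added for 3 h and fluorescence read ([…], em 590 nm). IC50 came from a nonlinear dose-response fit; mean ± SD, triplicates, three independent experiments.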

[3] = Cytotoxicity against human PC3 cells at 250 uM after 48 hrs by alamar blue assay; assay type: functional; conditions: PC-3, 48 h; outline: as §1
[4] = tested on: A549; test: Cytotoxicity against human A549 cells after 48 hrs by alamar blue assay; assay type: functional, cell-based; conditions: A549, 48 h; outline: as §2
[5] = target: Eukaryotic translation initiation factor 4E-binding protein 1 (Homo sapiens) (UniProt Q13541); test: Induction of 4E-BP1 phosphorylation at Ser65 in human A549 cells at 500 uM after 6 hrs by Western blotting analysis; assay type: cell-based
Outline: (§3)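 A549 cells were exposed to 250 and 500 µM for 6 h, harvested and lysed. Equal total protein was loaded for SDS-PAGE and immunoblot. Probes were p-4E-BP1 (T37/46, S65, T70), p-S6 (S235/236), eIF4E and cleaved PARP, detected by chemiluminescence.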

[6] = target: Eukaryotic translation initiation factor 4E-binding protein 1 (Homo sapiens) (UniProt Q13541); test: Induction of 4E-BP1 phosphorylation at Ser65 in human A549 cells at 250 uM after 6 hrs by Western blotting analysis; assay type: cell-based; outline: as §3
[7] = target: Eukaryotic translation initiation factor 4E-binding protein 1 (Homo sapiens) (UniProt Q13541); test: Induction of 4E-BP1 phosphorylation at Thr70 in human A549 cells at 500 uM after 6 hrs by Western blotting analysis; assay type: cell-based; outline: as §3
[8] = tested on: A549; test: Increase in PARP cleavage in human A549 cells at 250 to 500 uM after 6 hrs by Western blotting analysis; assay type: cell-based; outline: as §3
[9] = target: Eukaryotic translation initiation factor 4E-binding protein 1 (Homo sapiens) (UniProt Q13541); test: Induction of 4E-BP1 phosphorylation at Thr37/46 in human A549 cells at 500 uM after 6 hrs by Western blotting analysis; assay type: cell-based; outline: as §3
[10] = target: Eukaryotic translation initiation factor 4E-binding protein 1 (Homo sapiens) (UniProt Q13541); test: Induction of 4E-BP1 phosphorylation at Thr70 in human A549 cells at 250 uM after 6 hrs by Western blotting analysis; assay type: cell-based; outline: as §3
[11] = target: Eukaryotic translation initiation factor 4E-binding protein 1 (Homo sapiens) (UniProt Q13541); test: Induction of 4E-BP1 phosphorylation at Thr37/46 in human A549 cells at 250 uM after 6 hrs by Western blotting analysis; assay type: cell-based; outline: as §3
[12] = target: Small ribosomal subunit protein eS6 (Homo sapiens) (UniProt P62753); test: Inhibition of S6 ribosomal protein phosphorylation in human A549 cells at 250 to 500 uM after 6 hrs by Western blotting analysis; assay type: cell-based; outline: as §3

Sequence of Eukaryotic translation initiation factor 4E-binding protein 1 (Homo sapiens) (Q13541 whole entry): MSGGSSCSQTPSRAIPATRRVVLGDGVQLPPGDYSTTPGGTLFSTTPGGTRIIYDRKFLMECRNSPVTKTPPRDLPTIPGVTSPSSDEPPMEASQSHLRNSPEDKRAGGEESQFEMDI

Activity [5] | Activity [6] | Activity [7] | Activity [9] | Activity [10] | Activity [11] | inhibition [12] | SMILES | inhibition at 250 µM [1] | IC50 [2] | inhibition at 250 µM [3] | IC50 [4] | Activity [8]
– | – | – | – | – | – | – | C=C(C)[C@@H]1CC=C(CN(OC)C2O[C@@H](CO)[C@H](N=[N+]=[N-])[C@@H](O)[C@@H]2O)CC1 (stereo not given in full) | > 40% | 263 µM | > 40% | 451 µM | –
– | – | – | – | – | – | – | C=C(C)[C@@H]1CC=C(CN(OC)C2OC[C@@H](O)[C@H](O)[C@H]2O)CC1 (stereo not given in full) | > 40% | 152 µM | > 40% | 202 µM | –
– | – | – | – | – | – | – | C=C(C)[C@@H]1CC=C(/C=N/OC)CC1 | > 40% | – | > 40% | – | –
– | – | – | – | – | – | – | C=C(C)[C@@H]1CC=C(CN(OC)C2O[C@H](CNC(=O)CCCCCCCCC)[C@@H](O)[C@H](O)[C@H]2O)CC1 (stereo not given in full) | > 40% | 30 µM | > 40% | 14 µM | –
Active | Active | Active | Active | Active | Active | Active | C=C(C)[C@@H]1CC=C(CN(OC)C2O[C@H](CN=[N+]=[N-])[C@@H](N=[N+]=[N-])[C@H](O)[C@H]2O)CC1 (stereo not given in full) | > 40% | 57 µM | > 40% | 44 µM | Active
inactive | inactive | inactive | inactive | inactive | inactive | inactive | C=C(C)[C@@H]1CC=C(CO)CC1 [PERILLYL ALCOHOL] | – | 380 µM | – | 350 µM | –
– | – | – | – | – | – | – | C=CCOC(=O)NC[C@H]1OC(N(CC2=CC[C@@H](C(=C)C)CC2)OC)[C@H](O)[C@@H](O)[C@@H]1O (stereo not given in full) | > 40% | 232 µM | > 40% | 140 µM | –
– | – | – | – | – | – | – | C=C(C)[C@@H]1CC=C(CN(OC)[C@@H]2O[C@H](CO)[C@@H](O)[C@H](O)[C@H]2NC(=O)N(C)N=O)CC1 | > 40% | 232 µM | > 40% | 185 µM | –
– | – | – | – | – | – | – | C=C(C)[C@@H]1CC=C(CN(OC)C2O[C@H](CO)[C@@H](N=[N+]=[N-])[C@H](O)[C@H]2O)CC1 (stereo not given in full) | > 40% | 22 µM | > 40% | 4 µM | –
– | – | – | – | – | – | – | C=CCOC(=O)N[C@H]1C(N(CC2=CC[C@@H](C(=C)C)CC2)OC)O[C@H](CO)[C@@H](O)[C@@H]1O (stereo not given in full) | > 40% | 826 µM | > 40% | 114 µM | –
Active | Active | Active | Active | Active | Active | Active | C=C(C)[C@@H]1CC=C(CN(OC)C2O[C@H](CO)[C@@H](O)[C@H](NC(=O)CCCCCCCCC)[C@H]2O)CC1 (stereo not given in full) | > 40% | 19 µM | > 40% | 14 µM | Active
– | – | – | – | – | – | – | C=C(C)[C@@H]1CC=C(CN(OC)C2O[C@H](CN=[N+]=[N-])[C@@H](O)[C@H](O)[C@H]2O)CC1 (stereo not given in full) | > 40% | 182 µM | > 40% | 163 µM | –
– | – | – | – | – | – | – | C=C(C)[C@@H]1CC=C(CN(OC)C2OC[C@@H](N=[N+]=[N-])[C@H](O)[C@H]2O)CC1 (stereo not given in full) | > 40% | 170 µM | > 40% | 76 µM | –
– | – | – | – | – | – | – | C=C(C)[C@@H]1CC=C(CN(OC)C2O[C@H](CO)[C@@H](O)[C@H](O)[C@H]2N=[N+]=[N-])CC1 (stereo not given in full) | > 40% | 176 µM | > 40% | 221 µM | –
